Experimental data as given in ChEMBL document CHEMBL4024769, “Synthesis and Investigation of Photophysical and Biological Properties of Novel S-Containing Bacteriopurpurinimides” (J Med Chem, 2017).

Tests used:
[1] = Drug distribution in mouse S37 cell nuclear membrane at 1 uM for 4 hrs by laser scanning confocal microscopic analysis; assay type: ADME
How it was run: (§1)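 Mouse sarcoma S37 cells exposed to 1 μM photosensitizer for 4 h, then imaged by laser scanning confocal microscopy with a 63×/1.46 oil objective. Excitation 543 nm at 10 μW; emission collected above 655 nm on an APD detector. Intracellular localization judged against transmitted-light images.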

[2] = Drug distribution in mouse S37 cell membrane at 1 uM for 4 hrs by laser scanning confocal microscopic analysis; assay type: ADME, cell-based; how it was run: as §1
[3] = Drug distribution in mouse S37 cell cytoplasmic vesicles at 1 uM for 4 hrs by laser scanning confocal microscopic analysis; assay type: ADME; how it was run: as §1
[4] = Dark toxicity against mouse S37 cells assessed as cell growth inhibition up to 15 uM after 24 hrs by MTT assay; assay type: cell-based; details: s37, 24 h
How it was run: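 S37 mouse sarcoma cells in DMEM with 2 mM L-glutamine and 10% FBS, 37 °C, 5% CO2. Compound added 24 h after plating and kept without irradiation for 24 h in the dark. Survival scored visually and by MTT colorimetry.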

[5] = Drug uptake in tumor of F1 mouse implanted with mouse S37 cells at 2.5 mg/kg, iv measured after 2 hrs in presence of He-Ne laser radiation by local fluorescence spectroscopic analysis; assay type: ADME, organism-based, Neoplasm; details: in vivo
How it was run: (§2)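 Single iv dose of 2.5 mg/kg given to F1 mice bearing S37 sarcoma. Skin, muscle, liver, kidney, spleen and tumor taken from three animals each at 0.25, 0.5, 2, 4 and 24 h and read ex vivo by contact local fluorescence spectroscopy. He–Ne 632.8 nm excitation; 640–900 nm integral normalized to backscattered laser signal (FN).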

[6] = Drug uptake in tumor of F1 mouse implanted with mouse S37 cells at 2.5 mg/kg, iv measured after 24 hrs in presence of He-Ne laser radiation by local fluorescence spectroscopic analysis; assay type: ADME, organism-based, Neoplasm; details: in vivo; how it was run: as §2
[7] = Drug uptake in skin tumor of F1 mouse implanted with mouse S37 cells assessed as normalized fluorescence at 2.5 mg/kg, iv measured up to 24 hrs in presence of He-Ne laser radiation by local fluorescence spectroscopic analysis; assay type: ADME, organism-based; details: in vivo
How it was run: (§3)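 S37 sarcoma-bearing immunocompetent F1 mice (18−22 g) given PS 2.5 mg/kg iv. Animals sacrificed at 0.25, 0.5, 2, 4 and 24 h, with three animals per time point. Skin, tumor and organ samples were read ex vivo by contact local fluorescence spectroscopy under He−Ne 632.8 nm excitation. Integrated 640−900 nm emission was normalized to the backscattered laser signal to give FN.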

[8] = Drug uptake in liver tumor of F1 mouse implanted with mouse S37 cells assessed as normalized fluorescence at 2.5 mg/kg, iv measured up to 24 hrs post injection in presence of He-Ne laser radiation by local fluorescence spectroscopic analysis; assay type: ADME, organism-based; details: in vivo; how it was run: as §2
[9] = Drug uptake in kidney tumor of F1 mouse implanted with mouse S37 cells assessed as normalized fluorescence at 2.5 mg/kg, iv measured up to 24 hrs post injection in presence of He-Ne laser radiation by local fluorescence spectroscopic analysis; assay type: ADME, organism-based; details: in vivo; how it was run: as §2
[10] = Drug uptake in spleen tumor of F1 mouse implanted with mouse S37 cells assessed as normalized fluorescence at 2.5 mg/kg, iv measured up to 24 hrs post injection in presence of He-Ne laser radiation by local fluorescence spectroscopic analysis; assay type: ADME, organism-based; details: in vivo; how it was run: as §2
[11] = Phototoxicity against mouse S37 cells implanted in F1 mouse assessed as tumor growth inhibition at 2.5 mg/kg, iv preincubated for 30 mins with subsequent 150 J/cm2 irradiation measured on day 8 post irradiation relative to control; assay type: functional; details: S37, light or radiation study, read-out: TGI
How it was run: (§4)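 S37 sarcoma mice treated on day 7 of tumor growth with compound iv; tumors 140–160 mm3 beforehand, droperidol 0.25 mg ip as anesthetic. LED irradiation at 800 ± 21 nm, 100 mW/cm2, 150 J/cm2, given 15 or 30 min after dosing. Controls got iv 0.9% NaCl. Volume = d1×d2×d3×0.52; TGI = […]×100%.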

[12] = Phototoxicity against mouse S37 cells implanted in F1 mouse assessed as tumor growth inhibition at 2.5 mg/kg, iv preincubated for 30 mins with subsequent 150 J/cm2 irradiation measured on day 11 post irradiation relative to control; assay type: functional; details: S37, light or radiation study, read-out: TGI; how it was run: as §4
[13] = Phototoxicity against mouse S37 cells implanted in F1 mouse assessed as tumor growth inhibition at 2.5 mg/kg, iv preincubated for 30 mins with subsequent 150 J/cm2 irradiation measured on day 15 post irradiation relative to control; assay type: functional; details: S37, light or radiation study, read-out: TGI; how it was run: as §4
[14] = Phototoxicity against mouse S37 cells implanted in F1 mouse assessed as tumor growth inhibition at 2.5 mg/kg, iv preincubated for 30 mins with subsequent 150 J/cm2 irradiation measured on day 18 post irradiation relative to control; assay type: functional; details: S37, light or radiation study, read-out: TGI; how it was run: as §4
[15] = Phototoxicity against mouse S37 cells implanted in F1 mouse assessed as tumor growth inhibition at 2.5 mg/kg, iv preincubated for 30 mins with subsequent 150 J/cm2 irradiation measured on day 20 post irradiation relative to control; assay type: functional; details: S37, light or radiation study, read-out: TGI; how it was run: as §4
[16] = Phototoxicity against rat Sarcoma M1 cells implanted in rat assessed as volume of tumor necrotic zones at 2.5 mg/kg, ip administered as single dose on day 11 after inoculation followed by 300 J/cm2 irradiation after 2.5 to 3 hrs measured on day 1 post photodynamic therapy (reference value: 32 +/- 6 %); assay type: functional
How it was run: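 Rat M1 sarcoma was implanted subcutaneously in the left thigh, with randomisation on day 10. A single 2.5 mg/kg ip dose was given on day 11, then 810 nm laser (0.51 W/cm2, 300 J/cm2, 10 min) after 2.5−3 h. Tumours were sectioned on days 1, 3 and 12 after PDT (controls days 12, 14, 23), five animals per point. Parenchyma and necrotic zone volumes were estimated on hematoxylin and eosin staining.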

Mus musculus = assay: Toxicity in F1 mouse implanted with mouse S37 cells at 2.5 mg/kg, iv preincubated for 15 to 30 mins with subsequent 150 J/cm2 irradiation measured up to 16 days post irradiation; assay type: organism-based; details: in vivo, 384 h
How it was run: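 F1 mice bearing S37 sarcoma (140−160 mm3) were treated on day 7 of tumour growth with 2.5 or 5.0 mg/kg iv; controls received iv 0.9% NaCl. Animals were anaesthetised with droperidol 0.25 mg/animal ip. LED irradiation (800 ± 21 nm, 100 mW/cm2, 150 J/cm2) followed 15 or 30 min after dosing. Tumour volume was calculated as d1×d2×d3×0.52, with TGI computed versus controls. Tumour-free animals were followed for 90 d.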

[17] = Drug distribution in mouse S37 cell cytoplasm at 1 uM for 4 hrs by laser scanning confocal microscopic analysis; assay type: ADME; how it was run: as §1
[18] = Drug distribution in mouse S37 cell cytoplasmic vesicles at 1 uM for 4 hrs by microspectroscopy; assay type: ADME
[19] = Drug uptake in tumor of F1 mouse implanted with mouse S37 cells assessed as normalized fluorescence units at 2.5 mg/kg, iv measured after 15 mins in presence of He-Ne laser radiation by local fluorescence spectroscopic analysis; assay type: ADME, organism-based, Neoplasm; details: in vivo, 0.25 h; how it was run: as §3

| Compound | Drug uptake [1] | Drug uptake [2] | Drug uptake [3] | Activity [4] | Drug uptake [5] | Drug uptake [6] | Flu intensity [7] | Drug uptake [8] | Drug uptake [9] | Drug uptake [10] | inhibition in vivo at 2.5 mg/kg [11] | inhibition in vivo at 2.5 mg/kg [12] | inhibition in vivo at 2.5 mg/kg [13] | inhibition in vivo at 2.5 mg/kg [14] | inhibition in vivo at 2.5 mg/kg [15] | Activity [16] | Activity (Mus musculus) | Drug uptake [17] | Drug uptake [18] | Flu intensity [19] |
| --- | --- | --- | --- | --- | --- | --- | --- | --- | --- | --- | --- | --- | --- | --- | --- | --- | --- | --- | --- | --- |
| CCCO/N=C(\C)c1c(C)c2cc3nc(c4c5[nH]c(cc6nc(cc1[nH]2)[C@@H](C)[C@@H]6CC)c(C)c5C(=O)N(OCCC)C4=O)[C@H](CCC(=O)NCCSSCCNC(=O)CC[C@@H]1c2nc(cc4[nH]c(cc5nc(cc6[nH]c7c2C(=O)N(OCCC)C(=O)c7c6C)[C@H](CC)[C@H]5C)c(/C(C)=N/OCCC)c4C)[C@H]1C)[C@H]3C | Not Active | Not Active | Active | Non-Toxic | Active | Not Active | 2 RU | Active | Active | Active | 100% | 97.4% | 93.9% | 88% | 75.5% | 60% | Non-Toxic | Not Active | Active |  |
| CCCO/N=C(\C)c1c(C)c2cc3nc(c4c5[nH]c(cc6nc(cc1[nH]2)[C@H](C)[C@H]6CC)c(C)c5C(=O)N(OCCC)C4=O)[C@@H](CCC(=O)OC)[C@@H]3C | Not Active | Not Active | Active | Non-Toxic | Active | Not Active | 2 RU | Active | Active | Active | 100% | 88.6% | 81.5% | 77.1% | 65.9% |  | Non-Toxic | Not Active | Active | 4.4 RU |
